Results from PubChem BioAssay.
Calls of active or inactive are those of the source.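 Rule for the calls, unless noted: active = NADPH fluorescence slope more negative than the mean of all samples by about 3 SD, 99.7% confidence; inactive = the rest.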

Assays:
[1] = inhibitors of TNFa-induced NFkB p65 translocation, primary screen, imaging, HUVEC, MLSMR starter and 10KST1 sets (AID 438;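 active = inhibition above 20% together with a positive visual image hit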;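 note: compound added about 3h40 before a 20 min TNFalpha stimulation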;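 for inhibition: signal is the nuclear over cytoplasmic p65 intensity ratio per well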); conditions: HUVEC TNFa-induced p65 nuclear translocation; cell count: measured here: nuclei count (cytotoxicity indicator), at 2.08 µM; inhibition: at 2 µM, stronger effect = higher value, 0% TNFa-plus-vehicle, 100% no-TNFa wells
[2] = endothelial E-selectin expression blockers – imaging, HUVEC, immunofluorescence, MLSMR starter and 10KST1 sets, primary screen (AID 487;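 active = visually confirmed hit in the image check and inhibition above 20%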;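 for inhibition: signal is fraction of cell area covered by stained E-selectin grains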;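 for nuclei count: 100% = median nuclei count of all wells on the same plate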); conditions: HUVEC TNFalpha-induced E-selectin immunofluorescence imaging, at 2 µM; inhibition: stronger effect = higher value; nuclei count: measured here: cell number, toxicity
[3] = Primary imaging screen for DUSP6 inhibitors that restore phospho-Erk in transfected HeLa cells, chemical complementation (AID 609;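 active = compounds giving at least 50% inhibition in the cell-based MKP-3 phosphatase rescue imaging test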;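 for inhibition: phospho-Erk level distribution per well compared with pooled transfected vehicle control wells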); conditions: HeLa MKP-3 transfected, phospho-Erk imaging KS statistic, at 10 µM, cells stimulated with TPA for 15 min
[4] = target: Dual specificity protein phosphatase 6 (Homo sapiens) (UniProt Q16828); assay: as above; conditions: HeLa MKP-3 transfected, phospho-Erk imaging KS statistic; at 10 µM; stronger effect = higher value; cells stimulated with TPA for 15 min
Chain of Dual specificity protein phosphatase 6 (Homo sapiens) (Q16828 whole entry, looked up): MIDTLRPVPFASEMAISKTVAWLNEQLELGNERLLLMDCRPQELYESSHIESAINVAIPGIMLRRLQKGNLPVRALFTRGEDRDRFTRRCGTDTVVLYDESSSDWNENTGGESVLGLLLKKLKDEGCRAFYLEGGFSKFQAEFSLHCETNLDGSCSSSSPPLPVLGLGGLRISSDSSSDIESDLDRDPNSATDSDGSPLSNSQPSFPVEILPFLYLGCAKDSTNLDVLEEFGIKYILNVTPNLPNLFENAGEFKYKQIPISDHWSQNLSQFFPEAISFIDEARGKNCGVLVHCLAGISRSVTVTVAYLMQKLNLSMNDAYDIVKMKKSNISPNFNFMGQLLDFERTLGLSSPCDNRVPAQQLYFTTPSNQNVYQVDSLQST

[5] = target: Voltage-gated potassium channel subunit beta-2 (Rattus norvegicus) (UniProt P62483); assay: inhibitors of rat Kvbeta2 reductase activity – biochemical, NADPH fluorescence, primary screen (AID 622;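 active = fluorescence slope higher than the sample average by over 3 SD, cut at about -0.22 in these data, passing the limit was not always enough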;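 note: slope of raw intensity against log time taken from 70 to 1610 s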); conditions: recombinant KvBeta, 4-cyanobenzaldehyde reduction, at 10 µM, stronger effect = higher value
Chain of Voltage-gated potassium channel subunit beta-2 (Rattus norvegicus) (P62483 whole entry, looked up): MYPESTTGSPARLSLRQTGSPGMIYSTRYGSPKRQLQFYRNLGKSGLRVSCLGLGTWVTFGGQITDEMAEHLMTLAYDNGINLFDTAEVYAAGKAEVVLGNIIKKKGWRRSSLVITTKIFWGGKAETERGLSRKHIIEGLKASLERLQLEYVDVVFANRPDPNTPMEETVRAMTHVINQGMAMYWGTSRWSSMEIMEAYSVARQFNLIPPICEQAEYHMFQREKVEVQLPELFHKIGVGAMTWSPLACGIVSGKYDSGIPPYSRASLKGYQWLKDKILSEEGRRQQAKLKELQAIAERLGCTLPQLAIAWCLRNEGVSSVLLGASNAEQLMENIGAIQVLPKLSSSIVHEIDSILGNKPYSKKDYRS

[6] = target: Voltage-gated potassium channel subunit beta-2 (Rattus norvegicus) (UniProt P62483); assay: enhancers of rat Kvbeta2 NADPH turnover – biochemical, NADPH fluorescence, primary screen (AID 623); conditions: Recombinant KvBeta, NADPH fluorescence decrease slope, 10 min; at 10 µM; stronger effect = lower value;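 note: fluorescence intensity change per second fitted from 20 to 320 s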
[7] = target: Alpha-2C adrenergic receptor (Homo sapiens) (UniProt P18825); assay: compounds altering alpha2C-coupled GIRK flux – cell-based, HEK293 alpha2C/GIRK1/2, thallium flux, primary screen (AID 624;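 active = fluorescence slope after compound addition differing from the mean of all screened samples at 99.7% confidence, in either direction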;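 note: slope of fluorescence ratio to pre-addition baseline per second over 15 to 24 s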); conditions: thallium flux BTC fluorescence, at 10 µM, actives lie on both sides
Chain of Alpha-2C adrenergic receptor (Homo sapiens) (P18825 whole entry, looked up): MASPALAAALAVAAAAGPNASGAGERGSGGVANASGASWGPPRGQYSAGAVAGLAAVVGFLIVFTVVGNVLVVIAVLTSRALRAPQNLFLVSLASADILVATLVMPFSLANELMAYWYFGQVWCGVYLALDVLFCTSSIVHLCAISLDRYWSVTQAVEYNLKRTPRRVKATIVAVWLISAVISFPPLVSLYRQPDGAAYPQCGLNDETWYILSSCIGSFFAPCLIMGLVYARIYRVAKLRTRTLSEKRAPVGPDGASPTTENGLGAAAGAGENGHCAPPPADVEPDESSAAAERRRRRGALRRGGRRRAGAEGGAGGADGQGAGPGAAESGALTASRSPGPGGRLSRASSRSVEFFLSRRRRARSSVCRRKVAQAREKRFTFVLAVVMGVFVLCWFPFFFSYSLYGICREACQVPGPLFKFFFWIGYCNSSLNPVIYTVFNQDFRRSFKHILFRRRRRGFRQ

[8] = inhibitors of larval lipid processing in zebrafish, primary screen, whole organism, PED6 fluorescence, gall bladder and intestine (AID 686;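 active = a full or partial loss of lipid-probe fluorescence in the fish gall bladder, intestine or both, judged by eye; inactive = no fluorescence loss, or compound toxic to the fish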;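 note: larvae 5 to 7 days old with five fish per well; signal comes from phospholipase A2 cleavage of quenched PED6 carried via bile; overnight exposure to compound and PED6 before scoring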); conditions: Zebrafish larvae PED6 lipid processing, fluorescence scoring; screened at 20 µM (by protocol)
How it was run: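 Doses: 20 µM single dose. Test system: live zebrafish larvae aged 5-7 days, whole organism. Quantity: five larvae per well. Measured by: By-eye fluorescence microscopy. Reagent: ingested quenched lipid PED6 at 100 nM. Read-out: visual per-well fluorescence inhibition score. Times: overnight exposure of larvae to compound plus PED6.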

[9] = loss of swimming-algae plug formation – whole organism, Chlamydomonas reinhardtii, WT vs cilia-less mutant, absorbance, 96-well, primary screen (AID 463189;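 active = inhibition at or above 50% relative to wild type and mutant plate controls; inactive = inhibition below 50%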;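 note: 0% = wild type cc124 cells in DMSO and 100% = ciliumless bld1 mutant cells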); conditions: Chlamydomonas reinhardtii gravitaxis, OD600 absorbance, 2 days; at 10 µM; stronger effect = higher value
[10] = measured here: cell density z-score
[11] = measured here: nuclear c-Myc green intensity z-score
[12] = measured here: nuclear pErk red intensity z-score, stronger effect = higher value

Row | Compound | cell count [1] | inhibition [1] | inhibition [2] | nuclei count [2] | z-score [3, 10] | z-score [3, 11] | z-score [3, 12] | inhibition [4] | fluorescence slope [5] | NADPH fluorescence slope [6] | slope [7] | outcome [8] | inhibition [9]
1 | CCCCCCOC(=O)CCn1[nH]c(=O)c2ccccc2c1=O | 547 | -12.2% (inactive) | -119% (inactive) | 136% | 0.183 | -0.855 | 0.203 | 7.93% (inactive) | -0.492 (inactive) | -6.3e-05 (inactive) | 0.0065 (inactive) | inactive | 27.6% (inactive)
2 | Oc1ccc(C=Nc2ccc3ncccc3c2)c(O)c1 | 490 | -5.8% (inactive) | -113% (inactive) | 117% | 1.18 | -0.733 | -0.981 | 3.66% (inactive) | -0.477 (inactive) | -3.5e-05 (inactive) | 0.00388 (inactive) | inactive | -13.6% (inactive)
3 | O=C(Nn1cnnc1)C(c1ccccc1)c1ccccc1 | 338 | -3.7% (inactive) | -164% (inactive) | 159% | 1.4 | 0.734 | 1.08 | 1.75% (inactive) | -0.417 (inactive) | -7.3e-05 (inactive) | 0.00619 (inactive) | inactive | 17.9% (inactive)
4 | Cc1ccccc1NC(=O)NCCc1nc2ccccc2[nH]1 | 543 | 1.8% (inactive) | -92.3% (inactive) | 163% | -1.18 | -0.333 | 2.49 | -11% (inactive) | -0.474 (inactive) | -0.000294 (inactive) | 0.00493 (inactive) | inactive | -6.75% (inactive)
5 | Cc1c(-c2cccs2)[n+](=O)c2c(n1[O-])CCCC2 | 431 | -16.7% (inactive) | -128% (inactive) | 164% | 1.59 | -0.562 | -0.0919 | 15% (inactive) | -0.419 (inactive) | -1.1e-05 (inactive) | 0.0072 (inactive) | inactive | 15.1% (inactive)
6 | Nc1c(Br)cc2oc(-c3ccccc3)nc2c1Br | 539 | -3.4% (inactive) | -23.5% (inactive) | 119% | -0.358 | -0.383 | -0.387 | 6.51% (inactive) | -0.482 (inactive) | -6.5e-05 (inactive) | 0.00567 (inactive) | inactive | -9.35% (inactive)
7 | Cc1cc(C)nc(NC2=NCC(=O)N2c2ccccc2)n1 | 599 | -3.5% (inactive) | -130% (inactive) | 136% | 1.19 | -0.204 | -1.47 | 3.97% (inactive) | -0.493 (inactive) | -3.7e-05 (inactive) | 0.00515 (inactive) | inactive | -0.727% (inactive)
8 | C=CCOc1nc2c(c(=O)n(C)c(=O)n2C)n1Cc1ccccc1Cl | 617 | 0.6% (inactive) | 39.7% (inactive) | 155% | -1.51 | -0.0292 | 0.274 | 16.8% (inactive) | -0.515 (inactive) | -0.000108 (inactive) | 0.0054 (inactive) | inactive | 1.08% (inactive)
9 | COc1cc(=O)n2c(-c3ccccc3)csc2n1 | 628 | 0% (inactive) | -58.9% (inactive) | 153% | -1.46 | 1.4 | 0.777 | 13.2% (inactive) | -0.465 (inactive) | -0.000258 (inactive) | 0.00547 (inactive) | inactive | 5.32% (inactive)
10 | CC(C)(C)C1=Nn2c(nnc2-c2ccco2)SC1 | 663 | -3.7% (inactive) | -70.4% (inactive) | 165% | -0.164 | 0.534 | -0.139 | -6.06% (inactive) | -0.423 (inactive) | -0.000133 (inactive) | 0.00705 (inactive) | inactive | -3.69% (inactive)
11 | c1cncc(Oc2cccc(Oc3cccnc3)c2)c1 | 388 | -2.6% (inactive) | -116% (inactive) | 133% | -0.336 | 0.96 | -0.973 | -2.07% (inactive) | -0.426 (inactive) | -1.4e-05 (inactive) | 0.00527 (inactive) | inactive | -16% (inactive)
12 | C=CCOc1nc2c(c(=O)n(C)c(=O)n2C)n1Cc1ccc(Cl)cc1 | 659 | 7.6% (inactive) | -11.6% (inactive) | 137% | -0.719 | 0.0983 | 0.628 | 27.5% (inactive) | -0.516 (inactive) | -0.000102 (inactive) | 0.00536 (inactive) | inactive | 4.31% (inactive)
13 | N#CC12CCCCC1CC1CCCCC1(C#N)N2Cc1ccccn1 (configuration not stated) | 372 | -4.4% (inactive) | -22.3% (inactive) | 86.1% | 0.309 | 0.731 | -1.95 | -3.98% (inactive) | -0.46 (inactive) | -0.000337 (inactive) | 0.0048 (inactive) | inactive | -3.05% (inactive)
14 | CC1=CC=CN2CC(O)CN=C12 (configuration not stated) | 552 | -3.9% (inactive) | -109% (inactive) | 196% | -0.0904 | 1.89 | -0.427 | 22.1% (inactive) | -0.33 (inactive) | -1.5e-05 (inactive) | 0.00477 (inactive) | inactive | 4.05% (inactive)
